Laboratory results reported in ChEMBL document CHEMBL5058577, “EUbOPEN Chemogenomics Library 2 (Multiplex)” (2022).

System: HEK-293T
Test: Multiplex assay against HEK293T
Type: toxicity, cell-based
Conditions: human
In short: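 Values for tubulin, mitochondrial-mass and membrane-permeability phenotypes are per cents of cells with healthy nuclei. These cells were identified by CellPathfinder machine-learning gating of live cells that had been stained at seeding with Hoechst33342, BioTracker Green Microtubule Cytoskeleton Dye, MitoTracker Red and Annexin V Alexa Fluor 680 and imaged on a CQ1 microscope at 37°C and 5% CO2 after compound addition. The gating first set Hoechst high-intensity objects apart from normal cells, then split normal cells into healthy, pyknosed or fragmented nuclei, and pyknosed cells into mitotic or apoptotic.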

[1] = 12 h, 1 µM, compound concentration 1 uM, replicate 1
[2] = 12 h, 1 µM, compound concentration 1 uM, replicate 2
[3] = 12 h, 10 µM, compound concentration 10 uM, replicate 1
[4] = 12 h, 10 µM, compound concentration 10 uM, replicate 2
[5] = 24 h, 1 µM, compound concentration 1 uM, replicate 1
[6] = 24 h, 1 µM, compound concentration 1 uM, replicate 2
[7] = 24 h, 10 µM, compound concentration 10 uM, replicate 1
[8] = 24 h, 10 µM, compound concentration 10 uM, replicate 2
[9] = 48 h, 1 µM, compound concentration 1 uM, replicate 1
[10] = 48 h, 1 µM, compound concentration 1 uM, replicate 2
[11] = 48 h, 10 µM, compound concentration 10 uM, replicate 1
[12] = 48 h, 10 µM, compound concentration 10 uM, replicate 2

## O=C(NCCO)c1cccc(-c2cc(Nc3ccc(OC(F)(F)F)cc3)ncn2)c1
[1]
  Population Apoptotic (%): 27%
  Population Fragmented Nuclei (%): 7%
  Population Healthy Nuclei (%): 78%
  Population Hoechst High Intensity Objects (%): 8%
  Population Membrane Permeable-Phenotype (%): 0%
  Population Mitochondria Different-Phenotype (%): 47%
  Population Mitotic Cells (%): 72%
  Population Normal (%): 91%
  Population Pyknosed Nuclei (%): 13%
  Population Tubulin-Different-Phenotype (%): 23%
  Total Cell Count: 409
[2]
  Population Apoptotic (%): 40%
  Population Fragmented Nuclei (%): 4%
  Population Healthy Nuclei (%): 77%
  Population Hoechst High Intensity Objects (%): 6%
  Population Mitochondria Different-Phenotype (%): 60%
  Population Mitotic Cells (%): 59%
  Population Normal (%): 93%
  Population Pyknosed Nuclei (%): 17%
  Population Tubulin-Different-Phenotype (%): 16%
  Total Cell Count: 262
[3]
  Population Apoptotic (%): 55%
  Population Fragmented Nuclei (%): 6%
  Population Healthy Nuclei (%): 76%
  Population Hoechst High Intensity Objects (%): 10%
  Population Membrane Permeable-Phenotype (%): 0%
  Population Mitochondria Different-Phenotype (%): 69%
  Population Mitotic Cells (%): 44%
  Population Normal (%): 89%
  Population Pyknosed Nuclei (%): 17%
  Population Tubulin-Different-Phenotype (%): 49%
  Total Cell Count: 374
[4]
  Population Apoptotic (%): 63%
  Population Fragmented Nuclei (%): 5%
  Population Healthy Nuclei (%): 73%
  Population Hoechst High Intensity Objects (%): 12%
  Population Mitochondria Different-Phenotype (%): 74%
  Population Mitotic Cells (%): 36%
  Population Normal (%): 87%
  Population Pyknosed Nuclei (%): 21%
  Population Tubulin-Different-Phenotype (%): 26%
  Total Cell Count: 325
[5]
  Population Apoptotic (%): 26%
  Population Fragmented Nuclei (%): 11%
  Population Healthy Nuclei (%): 78%
  Population Hoechst High Intensity Objects (%): 4%
  Population Membrane Permeable-Phenotype (%): 0%
  Population Mitochondria Different-Phenotype (%): 21%
  Population Mitotic Cells (%): 73%
  Population Normal (%): 95%
  Population Pyknosed Nuclei (%): 10%
  Population Tubulin-Different-Phenotype (%): 15%
  Total Cell Count: 538
[6]
  Population Apoptotic (%): 41%
  Population Fragmented Nuclei (%): 7%
  Population Healthy Nuclei (%): 79%
  Population Hoechst High Intensity Objects (%): 6%
  Population Mitochondria Different-Phenotype (%): 38%
  Population Mitotic Cells (%): 58%
  Population Normal (%): 93%
  Population Pyknosed Nuclei (%): 13%
  Population Tubulin-Different-Phenotype (%): 17%
  Total Cell Count: 331
[7]
  Population Apoptotic (%): 39%
  Population Fragmented Nuclei (%): 5%
  Population Healthy Nuclei (%): 80%
  Population Hoechst High Intensity Objects (%): 7%
  Population Membrane Permeable-Phenotype (%): 0%
  Population Mitochondria Different-Phenotype (%): 61%
  Population Mitotic Cells (%): 60%
  Population Normal (%): 92%
  Population Pyknosed Nuclei (%): 14%
  Population Tubulin-Different-Phenotype (%): 38%
  Total Cell Count: 447
[8]
  Population Apoptotic (%): 50%
  Population Fragmented Nuclei (%): 6%
  Population Healthy Nuclei (%): 77%
  Population Hoechst High Intensity Objects (%): 14%
  Population Mitochondria Different-Phenotype (%): 56%
  Population Mitotic Cells (%): 50%
  Population Normal (%): 85%
  Population Pyknosed Nuclei (%): 15%
  Population Tubulin-Different-Phenotype (%): 22%
  Total Cell Count: 354
[9]
  Population Apoptotic (%): 17%
  Population Fragmented Nuclei (%): 12%
  Population Healthy Nuclei (%): 80%
  Population Hoechst High Intensity Objects (%): 3%
  Population Membrane Permeable-Phenotype (%): 2%
  Population Mitochondria Different-Phenotype (%): 17%
  Population Mitotic Cells (%): 82%
  Population Normal (%): 96%
  Population Pyknosed Nuclei (%): 7%
  Population Tubulin-Different-Phenotype (%): 13%
  Total Cell Count: 897
[10]
  Population Apoptotic (%): 37%
  Population Fragmented Nuclei (%): 9%
  Population Healthy Nuclei (%): 79%
  Population Hoechst High Intensity Objects (%): 5%
  Population Membrane Permeable-Phenotype (%): 0%
  Population Mitochondria Different-Phenotype (%): 23%
  Population Mitotic Cells (%): 62%
  Population Normal (%): 94%
  Population Pyknosed Nuclei (%): 10%
  Population Tubulin-Different-Phenotype (%): 9%
  Total Cell Count: 476
[11]
  Population Apoptotic (%): 41%
  Population Fragmented Nuclei (%): 10%
  Population Healthy Nuclei (%): 79%
  Population Hoechst High Intensity Objects (%): 8%
  Population Membrane Permeable-Phenotype (%): 1%
  Population Mitochondria Different-Phenotype (%): 36%
  Population Mitotic Cells (%): 58%
  Population Normal (%): 91%
  Population Pyknosed Nuclei (%): 10%
  Population Tubulin-Different-Phenotype (%): 18%
  Total Cell Count: 595
[12]
  Population Apoptotic (%): 58%
  Population Fragmented Nuclei (%): 16%
  Population Healthy Nuclei (%): 72%
  Population Hoechst High Intensity Objects (%): 17%
  Population Membrane Permeable-Phenotype (%): 0%
  Population Mitotic Cells (%): 41%
  Population Normal (%): 82%
  Population Pyknosed Nuclei (%): 11%
  Population Tubulin-Different-Phenotype (%): 13%
  Total Cell Count: 504

## O=C1COc2nccc(-c3ccccc3F)c2CN1Cc1cc(C(F)(F)F)cc(C(F)(F)F)c1
[1]
  Population Apoptotic (%): 31%
  Population Fragmented Nuclei (%): 8%
  Population Healthy Nuclei (%): 80%
  Population Hoechst High Intensity Objects (%): 5%
  Population Membrane Permeable-Phenotype (%): 0%
  Population Mitochondria Different-Phenotype (%): 41%
  Population Mitotic Cells (%): 68%
  Population Normal (%): 94%
  Population Pyknosed Nuclei (%): 10%
  Population Tubulin-Different-Phenotype (%): 27%
  Total Cell Count: 397
[2]
  Population Apoptotic (%): 51%
  Population Fragmented Nuclei (%): 4%
  Population Healthy Nuclei (%): 83%
  Population Hoechst High Intensity Objects (%): 10%
  Population Mitochondria Different-Phenotype (%): 67%
  Population Mitotic Cells (%): 48%
  Population Normal (%): 89%
  Population Pyknosed Nuclei (%): 11%
  Population Tubulin-Different-Phenotype (%): 20%
  Total Cell Count: 333
[3]
  Population Apoptotic (%): 38%
  Population Fragmented Nuclei (%): 10%
  Population Healthy Nuclei (%): 76%
  Population Hoechst High Intensity Objects (%): 9%
  Population Membrane Permeable-Phenotype (%): 0%
  Population Mitochondria Different-Phenotype (%): 67%
  Population Mitotic Cells (%): 61%
  Population Normal (%): 90%
  Population Pyknosed Nuclei (%): 13%
  Population Tubulin-Different-Phenotype (%): 68%
  Total Cell Count: 475
[4]
  Population Apoptotic (%): 57%
  Population Fragmented Nuclei (%): 8%
  Population Healthy Nuclei (%): 79%
  Population Hoechst High Intensity Objects (%): 5%
  Population Mitochondria Different-Phenotype (%): 76%
  Population Mitotic Cells (%): 42%
  Population Normal (%): 94%
  Population Pyknosed Nuclei (%): 12%
  Population Tubulin-Different-Phenotype (%): 39%
  Total Cell Count: 382
[5]
  Population Apoptotic (%): 21%
  Population Fragmented Nuclei (%): 8%
  Population Healthy Nuclei (%): 84%
  Population Hoechst High Intensity Objects (%): 3%
  Population Membrane Permeable-Phenotype (%): 0%
  Population Mitochondria Different-Phenotype (%): 32%
  Population Mitotic Cells (%): 78%
  Population Normal (%): 96%
  Population Pyknosed Nuclei (%): 7%
  Population Tubulin-Different-Phenotype (%): 23%
  Total Cell Count: 517
[6]
  Population Apoptotic (%): 59%
  Population Fragmented Nuclei (%): 5%
  Population Healthy Nuclei (%): 87%
  Population Hoechst High Intensity Objects (%): 8%
  Population Mitochondria Different-Phenotype (%): 39%
  Population Mitotic Cells (%): 40%
  Population Normal (%): 91%
  Population Pyknosed Nuclei (%): 6%
  Population Tubulin-Different-Phenotype (%): 12%
  Total Cell Count: 428
[7]
  Population Apoptotic (%): 52%
  Population Fragmented Nuclei (%): 10%
  Population Healthy Nuclei (%): 76%
  Population Hoechst High Intensity Objects (%): 5%
  Population Membrane Permeable-Phenotype (%): 0%
  Population Mitochondria Different-Phenotype (%): 71%
  Population Mitotic Cells (%): 47%
  Population Normal (%): 94%
  Population Pyknosed Nuclei (%): 13%
  Population Tubulin-Different-Phenotype (%): 68%
  Total Cell Count: 520
[8]
  Population Apoptotic (%): 36%
  Population Fragmented Nuclei (%): 7%
  Population Healthy Nuclei (%): 79%
  Population Mitochondria Different-Phenotype (%): 72%
  Population Mitotic Cells (%): 63%
  Population Pyknosed Nuclei (%): 12%
  Population Tubulin-Different-Phenotype (%): 44%
  Total Cell Count: 492
[9]
  Population Apoptotic (%): 27%
  Population Fragmented Nuclei (%): 13%
  Population Healthy Nuclei (%): 80%
  Population Hoechst High Intensity Objects (%): 2%
  Population Membrane Permeable-Phenotype (%): 0%
  Population Mitochondria Different-Phenotype (%): 29%
  Population Mitotic Cells (%): 72%
  Population Normal (%): 97%
  Population Pyknosed Nuclei (%): 6%
  Population Tubulin-Different-Phenotype (%): 14%
  Total Cell Count: 743
[10]
  Population Apoptotic (%): 38%
  Population Fragmented Nuclei (%): 9%
  Population Healthy Nuclei (%): 81%
  Population Hoechst High Intensity Objects (%): 4%
  Population Mitochondria Different-Phenotype (%): 23%
  Population Mitotic Cells (%): 61%
  Population Normal (%): 95%
  Population Pyknosed Nuclei (%): 8%
  Population Tubulin-Different-Phenotype (%): 12%
  Total Cell Count: 574
[11]
  Population Apoptotic (%): 44%
  Population Fragmented Nuclei (%): 13%
  Population Healthy Nuclei (%): 75%
  Population Hoechst High Intensity Objects (%): 3%
  Population Membrane Permeable-Phenotype (%): 0%
  Population Mitochondria Different-Phenotype (%): 63%
  Population Mitotic Cells (%): 55%
  Population Normal (%): 96%
  Population Pyknosed Nuclei (%): 11%
  Population Tubulin-Different-Phenotype (%): 46%
  Total Cell Count: 713
[12]
  Population Apoptotic (%): 56%
  Population Fragmented Nuclei (%): 11%
  Population Healthy Nuclei (%): 80%
  Population Hoechst High Intensity Objects (%): 2%
  Population Mitochondria Different-Phenotype (%): 51%
  Population Mitotic Cells (%): 43%
  Population Normal (%): 97%
  Population Pyknosed Nuclei (%): 7%
  Population Tubulin-Different-Phenotype (%): 25%
  Total Cell Count: 669
